Data as given in ChEMBL document CHEMBL4823286, “Synthesis and evaluation of novel 2,4-diaminopyrimidines bearing a sulfoxide moiety as anaplastic lymphoma kinase (ALK) inhibition agents” (Bioorg Med Chem Lett, 2021).
Active and inactive are the calls of the source. The calls are words filed in the database; no cut-off is given here.

Columns and labels:
NCI-H2228 [1] = assay: Induction of apoptosis in human NCI-H2228 cells assessed as late apoptotic cells at 25 nM measured after 24 hrs by Annexin V-FITC/PI staining based flow cytometry assay (reference value: 2.02%); assay type: functional
Outline: (§1)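 After 24 h or 48 h exposure (5, 25, 50 nM; DMSO 0.01% control), NCI-H2228 cells were harvested, double-stained with Annexin V-FITC and PI and run on flow cytometry. Stage percentages quantified by software; three experiments, representative shown.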

NCI-H2228 [2] = assay: Induction of apoptosis in human NCI-H2228 cells assessed as viable cells at 25 nM measured after 48 hrs by Annexin V-FITC/PI staining based flow cytometry assay (reference value: 95.3%); assay type: functional; conditions: read-out: Activity; outline: as §1
NCI-H2228 [3] = assay: Induction of apoptosis in human NCI-H2228 cells assessed as viable cells at 50 nM measured after 48 hrs by Annexin V-FITC/PI staining based flow cytometry assay (reference value: 95.3%); assay type: functional; conditions: read-out: Activity; outline: as §1
NCI-H2228 [4] = assay: Cell cycle arrest in human NCI-H2228 cells assessed as accumulation of cells in S phase at 20 nM measured after 24 hrs by PI staining based flow cytometry method (reference value: 30%); assay type: functional
Outline: (§2)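 NCI-H2228 cells exposed to 20 nM for 0, 12, 24 or 48 h, stained with PI and analysed by flow cytometry for G0/G1, S and G2/M fractions. Phase percentages quantified by analysis software; three independent experiments, representative run shown.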

NCI-H2228 [5] = assay: Induction of apoptosis in human NCI-H2228 cells assessed as nuclear fragmentation at 5 to 50 nM measured after 48 hrs by Hoechst 33342 staining based flourescence microscopy method; assay type: functional, cell-based; conditions: dose 5-50 nM
Outline: (§3)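 Nuclear morphology: NCI-H2228 cells treated 48 h at 5, 25 and 50 nM, stained with Hoechst 33342, imaged on an inverted fluorescence microscope. Performed three times, representative images shown.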

NCI-H2228 [6] = assay: Cell cycle arrest in human NCI-H2228 cells assessed as downregulation of CDK4 protein expression at 20 nM measured after 12 to 48 hrs by western blot assay; assay type: functional, cell-based; conditions: time 12-48 hrs
Outline: (§4)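 Western blot of cell-cycle regulatory proteins in NCI-H2228 cells held at 20 nM for 0, 12, 24 or 48 h. Performed three times, representative blot shown.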

NCI-H2228 [7] = assay: Induction of apoptosis in human NCI-H2228 cells assessed as induction of mitochondrial membrane potential collapse at 5 to 50 nM measured after 24 hrs by JC-1 probe based flourescence microscopy; assay type: functional, cell-based; conditions: dose 5-50 nM
Outline: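 JC-1 read of mitochondrial membrane potential: NCI-H2228 cells given 5, 25 or 50 nM, or DMSO 0.01%, for 24 h, then probe-loaded 30 min and viewed by fluorescence microscopy for red aggregate versus green monomer signal. Three experiments.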

BaF3 = assay: Antiproliferative activity against mouse BaF3 cells overexpressing ALK assessed as inhibition of cell proliferation measured by CCK8 assay; assay type: functional, cell-based
Outline: (§5)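 Cell proliferation inhibition; IC50 given as mean ± SD of three independent experiments.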

NCI-H2228 [8] = assay: Induction of apoptosis in human NCI-H2228 cells assessed as necrotic cells at 25 nM measured after 24 hrs by Annexin V-FITC/PI staining based flow cytometry assay (reference value: 0.21%); assay type: functional; outline: as §1
NCI-H2228 [9] = assay: Induction of apoptosis in human NCI-H2228 cells assessed as late apoptotic cells at 25 nM measured after 48 hrs by Annexin V-FITC/PI staining based flow cytometry assay (reference value: 0.23%); assay type: functional; outline: as §1
NCI-H2228 [10] = assay: Induction of apoptosis in human NCI-H2228 cells assessed as necrotic cells at 5 nM measured after 24 hrs by Annexin V-FITC/PI staining based flow cytometry assay (reference value: 0.21%); assay type: functional; outline: as §1
NCI-H2228 [11] = assay: Induction of apoptosis in human NCI-H2228 cells assessed as early apoptotic cells at 5 nM measured after 24 hrs by Annexin V-FITC/PI staining based flow cytometry assay (reference value: 2.18%); assay type: functional; outline: as §1
NCI-H2228 [12] = assay: Cell cycle arrest in human NCI-H2228 cells assessed as accumulation of cells in G1 phase at 20 nM measured after 24 hrs by PI staining based flow cytometry method (reference value: 67.77%); assay type: functional; outline: as §2
NCI-H2228 [13] = assay: Induction of apoptosis in human NCI-H2228 cells assessed as late apoptotic cells at 50 nM measured after 24 hrs by Annexin V-FITC/PI staining based flow cytometry assay (reference value: 2.02%); assay type: functional; outline: as §1
NCI-H2228 [14] = assay: Induction of apoptosis in human NCI-H2228 cells assessed as early apoptotic cells at 50 nM measured after 48 hrs by Annexin V-FITC/PI staining based flow cytometry assay (reference value: 1.58%); assay type: functional; outline: as §1
NCI-H2228 [15] = assay: Antiproliferative activity against human NCI-H2228 cells assessed as inhibition of cell proliferation measured by CCK8 assay; assay type: functional, cell-based; outline: as §5
NCI-H2228 [16] = assay: Induction of apoptosis in human NCI-H2228 cells assessed as viable cells at 5 nM measured after 48 hrs by Annexin V-FITC/PI staining based flow cytometry assay (reference value: 95.3%); assay type: functional; conditions: read-out: Activity; outline: as §1
NCI-H2228 [17] = assay: Cell cycle arrest in human NCI-H2228 cells assessed as accumulation of cells in G2/M phase at 20 nM measured after 12 hrs by PI staining based flow cytometry method (reference value: 2.23%); assay type: functional; outline: as §2
NCI-H2228 [18] = assay: Cell cycle arrest in human NCI-H2228 cells assessed as accumulation of cells in G1 phase at 20 nM measured after 12 hrs by PI staining based flow cytometry method (reference value: 67.77%); assay type: functional; outline: as §2
NCI-H2228 [19] = assay: Induction of apoptosis in human NCI-H2228 cells assessed as viable cells at 25 nM measured after 24 hrs by Annexin V-FITC/PI staining based flow cytometry assay (reference value: 95.6%); assay type: functional; conditions: read-out: Activity; outline: as §1
NCI-H2228 [20] = assay: Induction of apoptosis in human NCI-H2228 cells assessed as necrotic cells at 50 nM measured after 24 hrs by Annexin V-FITC/PI staining based flow cytometry assay (reference value: 0.21%); assay type: functional; outline: as §1
NCI-H2228 [21] = assay: Induction of apoptosis in human NCI-H2228 cells assessed as necrotic cells at 50 nM measured after 48 hrs by Annexin V-FITC/PI staining based flow cytometry assay (reference value: 2.88%); assay type: functional; outline: as §1
NCI-H2228 [22] = assay: Cell cycle arrest in human NCI-H2228 cells assessed as accumulation of cells in G2/M phase at 20 nM measured after 48 hrs by PI staining based flow cytometry method (reference value: 2.23%); assay type: functional; outline: as §2
NCI-H2228 [23] = assay: Induction of apoptosis in human NCI-H2228 cells assessed as late apoptotic cells at 5 nM measured after 24 hrs by Annexin V-FITC/PI staining based flow cytometry assay (reference value: 2.02%); assay type: functional; outline: as §1
NCI-H2228 [24] = assay: Induction of apoptosis in human NCI-H2228 cells assessed as early apoptotic cells at 50 nM measured after 24 hrs by Annexin V-FITC/PI staining based flow cytometry assay (reference value: 2.18%); assay type: functional; outline: as §1
NCI-H2228 [25] = assay: Cell cycle arrest in human NCI-H2228 cells assessed as downregulation of Cyclin D1 protein expression at 20 nM measured after 12 to 48 hrs by western blot assay; assay type: functional, cell-based; conditions: time 12-48 hrs; outline: as §4
NCI-H2228 [26] = assay: Induction of apoptosis in human NCI-H2228 cells assessed as nuclear pyknosis at 5 to 50 nM measured after 48 hrs by Hoechst 33342 staining based flourescence microscopy method; assay type: functional, cell-based; conditions: dose 5-50 nM; outline: as §3
NCI-H2228 [27] = assay: Induction of apoptosis in human NCI-H2228 cells assessed as early apoptotic cells at 25 nM measured after 24 hrs by Annexin V-FITC/PI staining based flow cytometry assay (reference value: 2.18%); assay type: functional; outline: as §1
NCI-H2228 [28] = assay: Induction of apoptosis in human NCI-H2228 cells assessed as late apoptotic cells at 50 nM measured after 48 hrs by Annexin V-FITC/PI staining based flow cytometry assay (reference value: 0.23%); assay type: functional; outline: as §1
NCI-H2228 [29] = assay: Cell cycle arrest in human NCI-H2228 cells assessed as accumulation of cells in S phase at 20 nM measured after 12 hrs by PI staining based flow cytometry method (reference value: 30%); assay type: functional; outline: as §2
NCI-H2228 [30] = assay: Cell cycle arrest in human NCI-H2228 cells assessed as accumulation of cells in G2/M phase at 20 nM measured after 24 hrs by PI staining based flow cytometry method (reference value: 2.23%); assay type: functional; outline: as §2
NCI-H2228 [31] = assay: Induction of apoptosis in human NCI-H2228 cells assessed as viable cells at 50 nM measured after 24 hrs by Annexin V-FITC/PI staining based flow cytometry assay (reference value: 95.6%); assay type: functional; conditions: read-out: Activity; outline: as §1
NCI-H2228 [32] = assay: Cell cycle arrest in human NCI-H2228 cells assessed as accumulation of cells in S phase at 20 nM measured after 48 hrs by PI staining based flow cytometry method (reference value: 30%); assay type: functional; outline: as §2
NCI-H2228 [33] = assay: Induction of apoptosis in human NCI-H2228 cells assessed as viable cells at 5 nM measured after 24 hrs by Annexin V-FITC.PI staining based flow cytometry assay (reference value: 95.6%); assay type: functional; conditions: read-out: Activity; outline: as §1
NCI-H2228 [34] = assay: Induction of apoptosis in human NCI-H2228 cells assessed as early apoptotic cells at 5 nM measured after 48 hrs by Annexin V-FITC/PI staining based flow cytometry assay (reference value: 1.58%); assay type: functional; outline: as §1
NCI-H2228 [35] = assay: Induction of apoptosis in human NCI-H2228 cells assessed as early apoptotic cells at 25 nM measured after 48 hrs by Annexin V-FITC/PI staining based flow cytometry assay (reference value: 1.58%); assay type: functional; outline: as §1
NCI-H2228 [36] = assay: Induction of apoptosis in human NCI-H2228 cells assessed as late apoptotic cells at 5 nM measured after 48 hrs by Annexin V-FITC/PI staining based flow cytometry assay (reference value: 0.23%); assay type: functional; outline: as §1
NCI-H2228 [37] = assay: Induction of apoptosis in human NCI-H2228 cells assessed as necrotic cells at 5 nM measured after 48 hrs by Annexin V-FITC/PI staining based flow cytometry assay (reference value: 2.88%); assay type: functional; outline: as §1
NCI-H2228 [38] = assay: Inhibition of cell migration in human NCI-H2228 cells assessed as reduction in wound closure at 25 nM measured after 12 to 24 hrs by wound healing assay based phase contrast microscopy method; assay type: functional; conditions: time 12-24 hrs
Outline: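 Wound-closure migration: NCI-H2228 cells kept in 1640 medium containing compound for 12 h or 24 h, photographed by phase contrast microscopy (4× objective); untreated control for comparison. Three experiments.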

NCI-H2228 [39] = assay: Induction of apoptosis in human NCI-H2228 cells assessed as necrotic cells at 25 nM measured after 48 hrs by Annexin V-FITC/PI staining based flow cytometry assay (reference value: 2.88%); assay type: functional; outline: as §1
NCI-H2228 [40] = assay: Cell cycle arrest in human NCI-H2228 cells assessed as accumulation of cells in G1 phase at 20 nM measured after 48 hrs by PI staining based flow cytometry method (reference value: 67.77%); assay type: functional; outline: as §2

Compound: CCC(=O)Nc1cc(Nc2ncc(Cl)c(Nc3ccc(F)cc3[S+]([O-])CC)n2)c(OC)cc1N1CCN(C)CC1 (stereo unspecified)
- Activity (NCI-H2228 [1]): 9.63%
- viability at 0.025 µM (NCI-H2228 [2]): 42.8%
- viability at 0.05 µM (NCI-H2228 [3]): 10.1%
- Activity (NCI-H2228 [4]): 10.21%
- Activity (NCI-H2228 [5]): Active
- Activity (NCI-H2228 [6]): Active
- Activity (NCI-H2228 [7]): Active
- IC50 (BaF3): 8.11 nM
- Activity (NCI-H2228 [8]): 0.17%
- Activity (NCI-H2228 [9]): 37.1%
- Activity (NCI-H2228 [10]): 0.17%
- Activity (NCI-H2228 [11]): 9.56%
- Activity (NCI-H2228 [12]): 82.13%
- Activity (NCI-H2228 [13]): 5.14%
- Activity (NCI-H2228 [14]): 7.9%
- IC50 (NCI-H2228 [15]): 24.4 nM
- viability at 0.005 µM (NCI-H2228 [16]): 77%
- Activity (NCI-H2228 [17]): 8.55%
- Activity (NCI-H2228 [18]): 71.23%
- viability at 0.025 µM (NCI-H2228 [19]): 76.3%
- Activity (NCI-H2228 [20]): 0.47%
- Activity (NCI-H2228 [21]): 4.55%
- Activity (NCI-H2228 [22]): 3.41%
- Activity (NCI-H2228 [23]): 7.02%
- Activity (NCI-H2228 [24]): 18.3%
- Activity (NCI-H2228 [25]): Active
- Activity (NCI-H2228 [26]): Active
- Activity (NCI-H2228 [27]): 13.9%
- Activity (NCI-H2228 [28]): 77.5%
- Activity (NCI-H2228 [29]): 20.22%
- Activity (NCI-H2228 [30]): 7.16%
- viability at 0.05 µM (NCI-H2228 [31]): 76.1%
- Activity (NCI-H2228 [32]): 10.1%
- viability at 0.005 µM (NCI-H2228 [33]): 83.2%
- Activity (NCI-H2228 [34]): 8.19%
- Activity (NCI-H2228 [35]): 19.9%
- Activity (NCI-H2228 [36]): 14.1%
- Activity (NCI-H2228 [37]): 0.69%
- Activity (NCI-H2228 [38]): Active
- Activity (NCI-H2228 [39]): 0.22%
- Activity (NCI-H2228 [40]): 86.49%
